# From article PMC7610535 (Nature chemical biology, 2020)
# Residue numbers refer to the chain shown, from its start.
# What was measured:
# [1] = target: AURORA-B^R160L,E162T,K165R (Homo sapiens, UniProt Q96GD4, E161T/K164R/R159L); assay: Immunoblot of HA-tagged AURORA-B swap mutant x3 in MV4-11 cells; type: cell-based; conditions: 6 hours
# AURKA = target: T1, AURKA (Homo sapiens, UniProt O14965); assay: Kinobead selectivity profiling: AURKA; type: binding
# T1 sequence (O14965 1-403): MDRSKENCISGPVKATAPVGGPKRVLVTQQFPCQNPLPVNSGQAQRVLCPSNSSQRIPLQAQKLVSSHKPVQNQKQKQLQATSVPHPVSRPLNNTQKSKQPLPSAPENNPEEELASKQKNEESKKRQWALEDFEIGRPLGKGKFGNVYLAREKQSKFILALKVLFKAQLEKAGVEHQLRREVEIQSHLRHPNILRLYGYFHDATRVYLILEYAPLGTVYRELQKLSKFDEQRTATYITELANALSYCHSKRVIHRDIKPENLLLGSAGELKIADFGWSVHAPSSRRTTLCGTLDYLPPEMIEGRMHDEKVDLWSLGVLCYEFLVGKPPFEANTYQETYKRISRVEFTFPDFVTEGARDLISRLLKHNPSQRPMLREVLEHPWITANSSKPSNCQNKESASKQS
# AURORA-A^P191W = target: T2, AURORA-A^P191W (Homo sapiens, UniProt O14965, P191W); assay: HiBiT assay of AURORA-A^P191W in MV4-11 cells; type: cell-based; conditions: 6 hours
# T2 sequence (O14965 1-403 P191W): T1 sequence (O14965 1-403) with P191W
# Outline: (§1)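 HiBiT-tagged wild-type or mutant AURORA-A was expressed stably in MV4-11 cells (infected twice, 24 h apart, selected 72 h after infection). Cells were exposed to serial dilutions of the test compound for 6 h and lysed with lytic detection reagent containing the LgBiT fragment. Luminescence was then read. DC50 and DCmax were derived from the concentration–response data.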
# AURORA-A [2] = target: T3, AURORA-A (Homo sapiens, UniProt O14965); assay: Quantitative SILAC mass spectrometry: AURORA-A level in MV4-11 cells; type: cell-based; conditions: 0.1 µM, 6 hours
# T3 sequence (O14965 1-403): T1 sequence (O14965 1-403)
# MV4-11 cells [3] = assay: Annexin/PI flow cytometry, MV4-11 cells; type: cell-based, human; conditions: 0.5 µM, 72 hours
# Outline: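 MV4-11 cells were collected together with their culture medium, washed in ice-cold PBS and stained with Annexin V/Pacific Blue in HEPES/NaCl/CaCl2 binding buffer for 15 min at room temperature in the dark. Propidium iodide in buffer was added before flow cytometry. Early (annexin+, PI−) and late (annexin+, PI+) apoptotic cells were counted over 50,000 events.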
# AURORA-A^T217D = target: T4, AURORA-A^T217D (Homo sapiens, UniProt O14965, T217D); assay: Immunoblot of HA-tagged AURORA-A^T217D in IMR5 cells; type: cell-based; conditions: 24 hours
# T4 sequence (O14965 1-403 T217D): T1 sequence (O14965 1-403) with T217D
# Outline: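 IMR5 cells expressing HA-tagged AURORA-A T217D or wild-type AURORA-A were exposed to graded concentrations for 24 h. RIPA lysates (20 min, 4 °C) were cleared and BCA-quantified. Equal protein was resolved by Bis-Tris PAGE and transferred to PVDF. Membranes were blocked 1 h in 5% milk/TBS-T and probed for HA-tagged AURORA-A overnight at 4 °C.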
# AURORA-A mRNA = assay: Quantitative real-time PCR of AURORA-A mRNA in MV4-11 cells; type: cell-based, human; conditions: 0.1 µM
# Outline: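 MV4-11 cells were exposed for 6 h, and RNA and protein were isolated in parallel. AURORA-A mRNA was measured by RT-qPCR and normalised to DMSO-treated control cells; bars are means of technical replicates.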
# AURORA-A [4] = target: T3, AURORA-A; assay: HiBiT assay: AURORA-A levels based on luciferase measurements in MV4-11 cells; type: cell-based
# Outline: as §1
# MV4-11 cells [5] = assay: Quantitative SILAC mass spectrometry: relative protein abundance in MV4-11 cells; type: cell-based, human; conditions: 0.1 µM
# AURORA-A [6] = target: T3, AURORA-A; assay: Immunoblot of AURORA-A in U2OS, HLE and IMR5 cells; type: cell-based; conditions: HLE and IMR5 cell lines
# Outline: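 U2OS and HLE cells were exposed to a range of concentrations for 6 h. IMR5 cells were exposed for 6 h, or at 1 µM alongside siRNA knockdown of AURORA-A/B. Lysis was in RIPA buffer for 20 min at 4 °C, and protein was quantified by BCA. Samples were separated by Bis-Tris PAGE, blotted onto PVDF, blocked in 5% milk/TBS-T and probed overnight at 4 °C.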
# AURORA-A^D274N = target: T5, AURORA-A^D274N (Homo sapiens, UniProt O14965, D274N); assay: Immunoblot of HA-tagged kinase-dead AURORA-A^D274N; type: cell-based; conditions: 1 µM, 18 hours
# T5 sequence (O14965 1-403 D274N): T1 sequence (O14965 1-403) with D274N
# Chain of AURORA-B^R160L,E162T,K165R (Q96GD4 1-345 isoform Q96GD4-5 R160L/E162T/K165R): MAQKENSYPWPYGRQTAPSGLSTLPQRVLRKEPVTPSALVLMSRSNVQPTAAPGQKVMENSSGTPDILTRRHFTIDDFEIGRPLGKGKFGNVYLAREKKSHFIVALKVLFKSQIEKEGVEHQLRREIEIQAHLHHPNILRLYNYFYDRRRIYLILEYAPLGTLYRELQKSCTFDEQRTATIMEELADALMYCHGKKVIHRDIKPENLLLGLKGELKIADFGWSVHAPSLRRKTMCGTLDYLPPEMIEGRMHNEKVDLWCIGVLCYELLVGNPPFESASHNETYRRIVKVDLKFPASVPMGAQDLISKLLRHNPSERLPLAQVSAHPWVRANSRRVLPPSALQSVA
smiles,measurement,setting,value
COc1cc(Nc2ncc3c(n2)-c2ccc(Cl)cc2C(c2c(F)cccc2OC)=NC3)ccc1C(=O)NCCOCCOCCNC(=O)COc1cccc2c1C(=O)N(C1CCC(=O)NC1=O)C2=O (centres unmarked) [JB170],"JB170-mediated degradation of AURORA-B^R160L,E162T,K165R with respect to AURORA-A",[1],strongly attenuated
same,Kd,AURKA,0.099 µM
same,JB170-mediated depletion of AURORA-A^P191W,AURORA-A^P191W,abolished JB170-mediated depletion
same,decrease of AURORA-A levels compared to alisertib-treated cells,AURORA-A [2],73%
same,decrease of AURORA-A levels compared to untreated cells,AURORA-A [2],57%
same,annexin-positive cells,MV4-11 cells [3],56%
same,JB170-mediated depletion of AURORA-A^T217D,AURORA-A^T217D,largely abrogated
same,AURORA-A mRNA levels,AURORA-A mRNA,not reduced
same,concentration of maximal depletion of AURORA-A (DCmax),"AURORA-A [4]; HiBiT-AURORA-A, 6 hours",300 nM
same,concentrations ineffective in depleting AURORA-A (Hook effect),AURORA-A [4]; immunoblot and luminescence assays,≥ 10 µM
same,"destabilization of CEREBLON neosubstrates (GSPT1, CSNK1A1, ZFP91, IZKF1/3)",MV4-11 cells [5]; 6 hours,none was destabilized
same,"depletion of other proteins (p<0.05, log2FC<-1)","MV4-11 cells [5]; 6 hours, 4,259 proteins, including AURORA-B",no additional protein was depleted
same,AURORA-A depletion (in words),AURORA-A [6],rapid AURORA-A depletion in all cases
same,depletion of AURORA-A^D274N,AURORA-A^D274N,depleted by JB170 to a similar degree as the unmutated protein
